Our source for the IC50 and MIC values is ChEMBL document CHEMBL1142576, “New bioactive clerodane diterpenoids from the bark of Casearia grewiifolia” (J Nat Prod, 2005).

Values after ≈ are worked out from the molar mass of the structure shown.

One test deals with KB. Kind of test: Cytotoxicity against human KB cells. The class given is functional, cell-based. In a few lines: (§1)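 Human cancer cell lines: epidermoid carcinoma KB, breast cancer BC1 and small cell lung cancer NCI-H187. Colorimetric cytotoxicity method of Skehan and co-workers, with ellipticine as reference.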
Another test relates to Plasmodium falciparum. The experiment in a line: Antimalarial activity against Plasmodium falciparum K1 by [3H]hypoxanthine uptake. The class given is functional, organism-based. In a few lines:
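P. falciparum K1 (multidrug-resistant strain) kept in culture after Trager and Jensen; in vitro microculture radioisotope assay per Desjardins. Parasite growth read as [3H]-hypoxanthine uptake; IC50 = concentration giving 50% reduction in growth. Artemisinin as positive control.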

The nature of test [1]: Cytotoxicity against human BC1 cells. The class given is functional, cell-based. In a few lines: as §1
The test system of another test is NCI-H187. The experiment in a line: Cytotoxicity against human NCI-H187 cells. The class given is functional, cell-based. Summed up:
as §1

Test [2] concerns Mycobacterium tuberculosis. Kind of test: Antimycobacterial activity against Mycobacterium tuberculosis H37Ra by Alamar blue assay. The class given is functional. Summed up:
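Microplate Alamar Blue Assay (MABA) against strain H37Ra, with isoniazid and kanamycin sulfate as positive-control drugs.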
A general note: Resazurin is reduced to fluorescent resorufin, in cell work by metabolically active cells.

One may read the IC50 as the concentration that inhibits the measured activity by half. Lower therefore signals greater potency in that assay. One may read the MIC as the least concentration at which growth counts as inhibited. Read a high MIC as weaker potency. `C=CC(=C)CC[C@]1(C)[C@H]2C[C@H](OC(=O)C(C)CC)C=C3[C@H](OC(C)=O)O[C@H](OC(C)=O)[C@@]32[C@H](OC)C[C@@H]1C` (relative stereo): the IC50 with KB was found to be 7.6 µg/mL (≈ 14.3 µM); with Plasmodium falciparum, 3.2 µg/mL (≈ 6.01 µM); in test [1] it was 4 µg/mL (≈ 7.51 µM); with NCI-H187 it was 0.8 µg/mL (≈ 1.5 µM). In test [2], the MIC was determined as 12.5 µg/mL (≈ 23.5 µM).

Regarding `C=CC(=C)CC[C@]1(C)[C@H]2C[C@H](OC(=O)C(C)CC)C=C3[C@H](OC(C)=O)O[C@H](OC(C)=O)[C@@]32[C@H](O)C[C@@H]1C` (relative stereo), the IC50 came out at 2.8 µg/mL (≈ 5.4 µM) in the test on KB, 3.1 µg/mL (≈ 5.98 µM) with Plasmodium falciparum, 2.5 µg/mL (≈ 4.82 µM) in test [1] and 5.3 µg/mL (≈ 10.2 µM) with NCI-H187. In test [2], the lowest concentration to inhibit growth (MIC) was 12.5 µg/mL (≈ 24.1 µM).

As for `C=CC(=C)CC[C@]1(C)[C@H]2C[C@H](OC(=O)CC(C)C)C=C3[C@H](OC(C)=O)O[C@H](OC(C)=O)[C@@]32[C@H](OC)C[C@@H]1C` (relative stereo) [CASEARGREWIIN A], the IC50 in the test on KB came to 8.7 µg/mL (≈ 16.3 µM); with Plasmodium falciparum, 2.9 µg/mL (≈ 5.44 µM); in test [1], 4.6 µg/mL (≈ 8.64 µM); in the test with NCI-H187, 0.9 µg/mL (≈ 1.69 µM). Also, in test [2], the MIC came out at 12.5 µg/mL (≈ 23.5 µM).

In the case of `C=C/C(C)=C\C[C@]1(C)[C@H](C)[C@@H](OC(=O)/C=C/c2ccc(O)cc2)[C@H](O)[C@@]23C(=C[C@H](OC(=O)CCC)C[C@@H]12)[C@@H](OC(C)=O)O[C@H]3OC(C)=O` (relative stereo) [CASEARGREWIIN B], the IC50 in the test with KB was found to be 2.3 µg/mL (≈ 3.45 µM); in the test on Plasmodium falciparum it was 2.4 µg/mL (≈ 3.6 µM); in test [1], 1.9 µg/mL (≈ 2.85 µM); in the test with NCI-H187 it was 1.5 µg/mL (≈ 2.25 µM). This compound gave an MIC in test [2] of 12.5 µg/mL (≈ 18.7 µM).

As to `C=C/C(C)=C\C[C@]1(C)[C@H](C)[C@@H](OC(C)=O)[C@H](O)[C@@]23C(=C[C@H](OC(=O)CC(C)C)C[C@@H]12)[C@@H](OC(C)=O)O[C@H]3OC(C)=O` (relative stereo) [CASEARGREWIIN C], the IC50 came to 1.9 µg/mL (≈ 3.29 µM) in the test on KB, 3 µg/mL (≈ 5.2 µM) in the test on Plasmodium falciparum, 2 µg/mL (≈ 3.47 µM) in test [1] and 0.3 µg/mL (≈ 0.52 µM) in the test on NCI-H187. In test [2], the MIC is 25 µg/mL (≈ 43.4 µM).

As to `C[C@@H]1CC[C@H]2[C@@H](C)C(=O)O[C@@H]3O[C@@]4(C)CC[C@@H]1[C@]32OO4` [ARTEMISININ], the IC50 in the test on Plasmodium falciparum turned out to be 0.001 µg/mL (≈ 0.00354 µM).

As for `C=C/C(C)=C\C[C@]1(C)[C@H](C)CC[C@@]23C(=C[C@H](O)C[C@@H]12)[C@@H](OC(C)=O)O[C@H]3OC(C)=O` [CASEARGREWIIN D], the IC50 in the test with KB was found to be 1.3 µg/mL (≈ 3.11 µM); in the test with Plasmodium falciparum, 3.3 µg/mL (≈ 7.88 µM); in test [1] it was 0.1 µg/mL (≈ 0.239 µM); in the test on NCI-H187, 1.5 µg/mL (≈ 3.58 µM). This compound yielded an MIC in test [2] of 12.5 µg/mL (≈ 29.9 µM).

For the compound `Cc1c2ccncc2c(C)c2c1[nH]c1ccccc12` [ELLIPTECINE], in test [1], the IC50 turned out to be 0.26 µg/mL (≈ 1.06 µM).

For `NNC(=O)c1ccncc1` [ISONIAZID], the MIC in test [2] stood at 0.05 µg/mL (≈ 0.365 µM).

On to `NC[C@H]1O[C@H](O[C@H]2[C@H](O)[C@@H](O[C@H]3O[C@H](CO)[C@@H](O)[C@H](N)[C@H]3O)[C@H](N)C[C@@H]2N)[C@H](O)[C@@H](O)[C@@H]1O.O=S(=O)(O)O` [KANAMYCIN SULFATE], for which, in test [2], the MIC was 2.5 µg/mL.
